The text below walks through data of PubChem BioAssay AID775 (SRMLSC, 2007).

Among all 130,000 compounds or so, about 900 (0.69%) were called active. Many of the other results were omitted from the sample, so actives are more common in it than they were. Values without a mark were called inactive.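 The calls were made as follows: active = inhibition above a set limit, placed 3 SD over the median of all compounds (cut at about 26% in these data); inactive = the rest.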

A short description of the experiment: compounds extending yeast replicative lifespan, primary screen, S. cerevisiae, OD615 (AID 775).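 Also: 0% = nicotinamide-treated wells and 100% = cells grown without nicotinamide.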 To be noted: S. cerevisiae growth with nicotinamide, at 10 µM, active compounds read high, deaD strain in restrictive glucose medium. In short, it runs like this: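 Assay system: engineered S. cerevisiae DeaD replicative-lifespan strain, galactose-grown log-phase cells; medium: restrictive CSMM-D dextrose medium; also added: nicotinamide, 1.5 mM, co-present with compound; schedule: 48 h compound exposure at 30 °C, humidified; detection: absorbance at 615 nm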
Turning to `Cc1ccnc(-n2c(C)cc(/C=C3\C(=O)NC(=S)N(C)C3=O)c2C)c1`, the inhibition of the nicotinamide effect is 43.7% (active).
With `O=C(CCNS(=O)(=O)c1ccccc1)Nc1ccc(Cl)cc1C(=O)c1ccccc1`, the inhibition of the nicotinamide effect was 0.6%.
In the case of `CN1CCN(C(=S)SCC(=O)Nc2ccc(Cl)cc2C(=O)c2ccccc2)CC1` it was 2.18%; in that of `Cn1c(O)c(C=NCCCC(=O)O)c(=O)n(C)c1=O`, -5.17%; in that of `COc1ccc(C(=O)CC2C(=O)N(C)C(=O)N(C)C2=O)cc1`, 31% (active).
Then `CN(C)C(=O)Oc1cc(=O)n2c3c(cccc13)CCC2`, with -0.91%; and `COc1cc(C(c2c(O)c3ccccc3oc2=O)c2c(C)n(C)n(-c3ccccc3)c2=O)ccc1O` (stereo not given), with 0.56%.
Turning to `O=C(N/N=C/c1c(O)n(Cc2ccccc2)c(=O)[nH]c1=O)c1ccccc1`, the inhibition of the nicotinamide effect was -4.35%.
In the case of `CN(C)CC1CCCCC1OC(=O)c1ccc(Cl)c(Cl)c1` (stereo not given) it was 2.28%.
For the compound `CCCCCn1c(=O)c(C(=O)Nc2c(C)n(C)n(-c3ccccc3)c2=O)c(O)c2ccccc21`, the inhibition of the nicotinamide effect is 0.87%.
In the case of `CC(=C1C(=O)c2ccccc2C1=O)N1CCN(CCN=Cc2c(O)n(C)c(=O)n(C)c2=O)CC1` it was 26.9% (active); in that of `CNC(=S)N/N=C1\C2CN3CCN(C2)CC1(c1ccccc1)C3`, 6.05%.
In the case of `O=C1NC(=O)N(c2ccc(F)cc2)C(=O)/C1=C/c1ccc2c(c1)CCCN2Cc1ccccc1` it was -3.32%; in that of `C=CCn1c(O)c(/C=N/N2CCOCC2)c(=O)[nH]c1=S`, -2.87%.
Regarding `Cc1ccc(-n2c(-c3ccc([N+](=O)[O-])cc3)nc3ccccc3c2=O)cc1`, the inhibition of the nicotinamide effect is 2.14%.
For `Cc1ccc(-n2c(C)cc(/C=C3\C(=O)NC(=O)N(C)C3=O)c2C)cc1C`, the inhibition of the nicotinamide effect was 4.25%.
In the case of `CCCCCn1c(=O)c(C(=O)NCc2ccccn2)c(O)c2ccccc21` it was 36.3% (active); in that of `COc1ccc(C(=O)C2CN(C)CC2C(=O)c2ccc(OC)cc2)cc1` (stereo not given), -7.58%; in that of `CC(=NC1CCN(Cc2ccccc2)CC1)c1c(O)n(C)c(=O)n(C)c1=O`, -9.29%.
With `CC(C(=O)Nc1ccc(Cl)cc1Cl)N1CC=C(c2ccccc2)CC1` (stereo not given), the inhibition of the nicotinamide effect is -1.28%.
